Measurements published in ChEMBL document CHEMBL4052700, “Synthesis and biological evaluation of JL-A7 derivatives as potent ABCB1 inhibitors” (Bioorg Med Chem, 2017).
pIC50: −log10 of the molar value.

Tests used:
Assay type in all cases: cell-based
[1] = system: K562/A02; assay: Cytotoxicity against human K562/A02 cells after 48 hrs by MTT assay; details: K562/A02, 48 h
How it was run: (§1)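 K562 (parental) and K562/A02 (ADM-resistant, ABCB1-overexpressing) cells, 1×10^4/well, grown 24 h. A graded dose of compound in medium was added, then 48 h at 37 °C under 5% CO2. MTT was added for 4 h at 37 °C and absorbance read at 570 nm. IC50 was taken from dose–response curves.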

[2] = system: K562; assay: Cytotoxicity against human K562 cells after 48 hrs by MTT assay; details: K562, 48 h; how it was run: as §1
[3] = molecular target: T1, ATP-dependent translocase ABCB1 (Homo sapiens, UniProt P08183); assay: Inhibition of ABCB1 in human K562/A02 cells assessed as potentiation of adriamycin-induced cytotoxicity by measuring reduction in ADR IC50 at 5 uM measured after 48 hrs by MTT assay relative to ADR alone
T1 sequence (P08183 whole entry): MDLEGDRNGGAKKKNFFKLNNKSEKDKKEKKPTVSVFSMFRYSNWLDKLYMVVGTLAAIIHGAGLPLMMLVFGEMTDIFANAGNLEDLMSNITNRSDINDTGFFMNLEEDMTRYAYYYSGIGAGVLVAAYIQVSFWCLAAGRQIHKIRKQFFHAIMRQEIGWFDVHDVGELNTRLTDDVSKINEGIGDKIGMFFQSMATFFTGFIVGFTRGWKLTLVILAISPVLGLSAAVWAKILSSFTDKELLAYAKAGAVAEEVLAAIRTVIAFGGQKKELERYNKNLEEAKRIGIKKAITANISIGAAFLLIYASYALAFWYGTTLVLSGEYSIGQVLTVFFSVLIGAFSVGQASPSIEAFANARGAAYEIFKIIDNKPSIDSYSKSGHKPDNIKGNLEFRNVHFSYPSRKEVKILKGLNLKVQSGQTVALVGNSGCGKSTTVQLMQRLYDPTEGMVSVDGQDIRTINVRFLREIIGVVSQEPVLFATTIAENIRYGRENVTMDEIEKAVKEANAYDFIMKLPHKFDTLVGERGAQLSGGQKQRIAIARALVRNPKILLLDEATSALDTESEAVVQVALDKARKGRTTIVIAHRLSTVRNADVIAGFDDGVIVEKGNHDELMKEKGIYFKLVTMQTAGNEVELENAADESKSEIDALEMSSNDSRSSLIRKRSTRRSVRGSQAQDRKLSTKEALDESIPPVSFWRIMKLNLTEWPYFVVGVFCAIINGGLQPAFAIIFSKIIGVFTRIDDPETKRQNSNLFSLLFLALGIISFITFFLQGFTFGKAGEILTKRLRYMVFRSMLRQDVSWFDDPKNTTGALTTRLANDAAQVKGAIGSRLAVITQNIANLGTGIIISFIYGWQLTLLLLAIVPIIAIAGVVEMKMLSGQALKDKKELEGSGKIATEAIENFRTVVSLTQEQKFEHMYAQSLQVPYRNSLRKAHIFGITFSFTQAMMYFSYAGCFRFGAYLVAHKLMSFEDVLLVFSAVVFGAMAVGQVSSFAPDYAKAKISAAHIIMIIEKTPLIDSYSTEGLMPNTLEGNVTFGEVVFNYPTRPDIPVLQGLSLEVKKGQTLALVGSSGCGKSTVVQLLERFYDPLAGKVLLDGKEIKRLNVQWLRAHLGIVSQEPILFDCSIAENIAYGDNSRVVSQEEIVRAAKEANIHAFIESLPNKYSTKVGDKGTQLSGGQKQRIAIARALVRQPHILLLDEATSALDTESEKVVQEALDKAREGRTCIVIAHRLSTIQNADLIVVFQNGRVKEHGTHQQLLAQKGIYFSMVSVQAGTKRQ
How it was run: (§2)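 K562/A02 cells in RPMI 1640 with 10% FBS, 1×10^4/well, grown 24 h. Graded ADM was given with the modulator (0.025–5.0 µM), 48 h at 37 °C, 5% CO2. MTT 4 h, A570. ADM IC50 came from dose–response curves. RF = ADM IC50 without modulator / IC50 with modulator. Triplicates, three independent runs, mean ± SD.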

[4] = molecular target: T1, ATP-dependent translocase ABCB1; assay: Inhibition of ABCB1 in human K562/A02 cells assessed as potentiation of adriamycin-induced cytotoxicity by measuring ADR IC50 treated for 48 hrs followed by compound washout measured immediately by MTT assay relative to ADR alone
How it was run: (§3)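 Duration of reversal in K562/A02 cells. After modulator exposure, cells were tested without washout or after modulator removal followed by 0, 6, 12 or 24 h in drug-free medium. ADM IC50 was then found by MTT. RF = IC50 without modulator / IC50 with modulator. Two to three experiments, mean ± SD.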

[5] = molecular target: T1, ATP-dependent translocase ABCB1; assay: Inhibition of ABCB1 in human K562/A02 cells assessed as potentiation of adriamycin-induced cytotoxicity by measuring ADR IC50 treated for 48 hrs followed by compound washout measured after 6 hrs by MTT assay relative to ADR alone; how it was run: as §3
[6] = molecular target: T1, ATP-dependent translocase ABCB1; assay: Inhibition of ABCB1 in human K562/A02 cells assessed as potentiation of adriamycin-induced cytotoxicity by measuring ADR IC50 treated for 48 hrs followed by compound washout measured after 24 hrs by MTT assay relative to ADR alone; how it was run: as §3
[7] = molecular target: T1, ATP-dependent translocase ABCB1; assay: Inhibition of ABCB1 in human K562/A02 cells assessed as potentiation of adriamycin-induced cytotoxicity by measuring ADR IC50 treated for 48 hrs followed by compound washout measured after 12 hrs by MTT assay relative to ADR alone; how it was run: as §3
[8] = molecular target: T1, ATP-dependent translocase ABCB1; assay: Inhibition of ABCB1 in human K562/A02 cells assessed as potentiation of adriamycin-induced cytotoxicity by measuring reduction in ADR IC50 measured after 48 hrs by MTT assay relative to ADR alone; how it was run: as §2

Row | Compound | pIC50 [1] | pIC50 [2] | fold change (FC) [3] | fold change (FC) [4] | fold change (FC) [5] | fold change (FC) [6] | fold change (FC) [7] | fold change (FC) [8]
1 | COc1cc2c(cc1OC)CN(CCn1cc(COc3ccccc3NC(=O)c3ccc(C(C)(C)C)cc3)nn1)CC2 | < 4.00 | < 4.00 | 28.2 | – | – | – | – | –
2 | COc1cc2c(cc1OC)CN(CCc1ccc(NC(=O)c3cc(OC)c(OC)cc3NC(=O)c3cnc4ccccc4c3)cc1)CC2 | 4.57 | 4.50 | 49.1 | 16.86 | 10.37 | 3.55 | 6.1 | 31.98
3 | COc1cc2c(cc1OC)CN(CCn1cc(COc3ccccc3C(=O)Nc3cccc([N+](=O)[O-])c3)nn1)CC2 | < 4.00 | < 4.00 | 3.5 | – | – | – | – | –
4 | CCCCc1ccc(NC(=O)c2ccccc2OCc2cn(CCN3CCc4cc(OC)c(OC)cc4C3)nn2)cc1 | < 4.00 | < 4.00 | 15.5 | – | – | – | – | –
5 | COc1ccc(NC(=O)c2ccccc2OCc2cn(CCN3CCc4cc(OC)c(OC)cc4C3)nn2)cc1OC | < 4.00 | < 4.00 | 12.4 | – | – | – | – | –
6 | COc1cccc(NC(=O)c2ccccc2OCc2cn(CCN3CCc4cc(OC)c(OC)cc4C3)nn2)c1 | < 4.00 | < 4.00 | 5.6 to 11.1 | – | – | – | – | –
7 | COc1cc2c(cc1OC)CN(CCn1cc(COc3ccccc3C(=O)Nc3cccc(Cl)c3)nn1)CC2 | < 4.00 | 4.06 | 4.3 | – | – | – | – | –
8 | COc1cc2c(cc1OC)CN(CCn1cc(COc3ccccc3C(=O)Nc3ccc(C)cc3)nn1)CC2 | < 4.00 | < 4.00 | 12.6 | – | – | – | – | –
9 | COc1cc2c(cc1OC)CN(CCn1cc(COc3ccccc3C(=O)Nc3cccc(C)c3)nn1)CC2 | < 4.00 | < 4.00 | 8 | – | – | – | – | –
10 | COc1cc2c(cc1OC)CN(CCn1cc(COc3ccccc3C(=O)Nc3ccc(OC(F)(F)F)cc3)nn1)CC2 | < 4.00 | < 4.00 | 21.4 | – | – | – | – | –
